The source made the active and inactive calls. No cut-off for these calls is given here.
What was measured:
[1] = biological target: T1, Peroxisome proliferator-activated receptor alpha (Homo sapiens) (UniProt Q07869); test: Agonist activity at human PPARalpha expressed in HEK293 cells assessed as maximal activity by luciferase/beta-galactosidase reporter gene assay relative to GW7647; assay type: cell-based
T1 sequence (whole entry): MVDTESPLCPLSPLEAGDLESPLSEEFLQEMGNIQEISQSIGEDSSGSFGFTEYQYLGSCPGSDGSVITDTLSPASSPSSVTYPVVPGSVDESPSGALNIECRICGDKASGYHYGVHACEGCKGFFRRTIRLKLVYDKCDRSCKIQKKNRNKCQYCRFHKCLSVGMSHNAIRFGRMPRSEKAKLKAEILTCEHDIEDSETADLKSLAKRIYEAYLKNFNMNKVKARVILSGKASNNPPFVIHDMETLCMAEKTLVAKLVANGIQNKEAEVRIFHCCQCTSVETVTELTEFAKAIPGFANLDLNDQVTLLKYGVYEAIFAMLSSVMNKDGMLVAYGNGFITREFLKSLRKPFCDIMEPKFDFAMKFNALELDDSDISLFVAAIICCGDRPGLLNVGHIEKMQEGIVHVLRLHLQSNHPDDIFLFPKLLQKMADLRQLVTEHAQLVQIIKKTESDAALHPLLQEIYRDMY
Outline: (§1)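 HEK293 cells in charcoal-stripped FBS, calcium phosphate co-transfected with GAL4-hPPAR LBD fusion, UAS-luciferase and β-galactosidase. Ligand added 6–8 h post transfection, full dose–response, harvested 14–16 h later. Luciferase normalized to β-galactosidase.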

[2] = Metabolic stability in C57BL/6 mouse liver microsomes assessed as half life; assay type: ADME, Microsome; details: time 2 min
[3] = biological target: T2, Peroxisome proliferator-activated receptor alpha (Mus musculus) (UniProt P23204); test: Agonist activity at human PPARalpha in mouse hepatocytes assessed as induction of Pdk4 mRNA expression at 50 uM incubated for 16 hrs by quantitative real-time PCR analysis; assay type: cell-based; details: Hepatocyte, filed as agonist
T2 sequence (whole entry): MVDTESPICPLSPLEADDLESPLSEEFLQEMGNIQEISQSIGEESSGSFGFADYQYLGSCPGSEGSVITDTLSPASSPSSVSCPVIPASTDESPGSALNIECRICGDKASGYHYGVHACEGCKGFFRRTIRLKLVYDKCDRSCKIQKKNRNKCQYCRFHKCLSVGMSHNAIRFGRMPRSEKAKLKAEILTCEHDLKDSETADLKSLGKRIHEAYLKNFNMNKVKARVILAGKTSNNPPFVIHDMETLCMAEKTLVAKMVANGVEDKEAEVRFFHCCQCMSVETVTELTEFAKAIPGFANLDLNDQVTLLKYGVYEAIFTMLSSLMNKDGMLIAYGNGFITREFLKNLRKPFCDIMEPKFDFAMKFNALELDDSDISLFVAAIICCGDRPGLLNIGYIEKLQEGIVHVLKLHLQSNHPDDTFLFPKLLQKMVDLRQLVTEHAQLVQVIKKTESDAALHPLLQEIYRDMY
Outline: (§2)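 Collagenase-perfused mouse primary hepatocytes from WT mice, plated 2 h in attachment medium, overnight in M199 with 5% charcoal-stripped FBS and 1 nM insulin. Treated next day in serum-free M199 with 50 μM compound for 16 h. RNA qPCR (SYBR Green), comparative Ct method.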

[4] = biological target: T3, Peroxisome proliferator-activated receptor gamma (Mus musculus) (UniProt P37238); test: Agonist activity at human PPARgamma in mouse 3T3-L1 cells assessed as induction of adipogenic differentiation at 25 uM measured after 11 days by Oil Red O staining analysis; assay type: cell-based; details: filed as agonist, time 11.0 day
T3 sequence (whole entry): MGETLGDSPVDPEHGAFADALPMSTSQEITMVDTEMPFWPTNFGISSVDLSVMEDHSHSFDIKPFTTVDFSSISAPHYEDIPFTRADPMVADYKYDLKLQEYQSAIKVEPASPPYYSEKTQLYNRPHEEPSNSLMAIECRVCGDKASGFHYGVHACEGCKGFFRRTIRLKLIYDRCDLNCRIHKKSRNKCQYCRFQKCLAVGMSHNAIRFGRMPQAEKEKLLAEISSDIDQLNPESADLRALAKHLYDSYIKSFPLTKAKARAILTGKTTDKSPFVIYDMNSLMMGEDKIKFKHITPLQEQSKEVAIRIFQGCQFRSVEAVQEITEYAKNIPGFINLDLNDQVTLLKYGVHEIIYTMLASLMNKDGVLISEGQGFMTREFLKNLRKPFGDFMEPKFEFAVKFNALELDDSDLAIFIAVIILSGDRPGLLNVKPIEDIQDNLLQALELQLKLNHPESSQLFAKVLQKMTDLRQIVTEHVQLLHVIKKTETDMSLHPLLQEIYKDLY
Outline: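 3T3-L1 cells differentiated for 11 days (IBMX/dexamethasone/insulin induction, then insulin, then maintenance medium) with 25 μM compound or 10 μM rosiglitazone from day 0. Cells formalin-fixed and stained with 0.6% Oil Red O. Lipid quantified spectrophotometrically after dye extraction.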

[5] = biological target: T2, Peroxisome proliferator-activated receptor alpha (Mus musculus); test: Agonist activity at human PPARalpha in mouse hepatocytes assessed as induction of Fgf21 mRNA expression at 50 uM incubated for 16 hrs by quantitative real-time PCR analysis; assay type: cell-based; details: Hepatocyte, filed as agonist; outline: as §2
[6] = biological target: T4, Peroxisome proliferator-activated receptor gamma (Homo sapiens) (UniProt P37231); test: Agonist activity at human PPARgamma expressed in HEK293 cells assessed as maximal activity by luciferase/beta-galactosidase reporter gene assay relative to rosiglitazone; assay type: cell-based; outline: as §1
T4 sequence (whole entry): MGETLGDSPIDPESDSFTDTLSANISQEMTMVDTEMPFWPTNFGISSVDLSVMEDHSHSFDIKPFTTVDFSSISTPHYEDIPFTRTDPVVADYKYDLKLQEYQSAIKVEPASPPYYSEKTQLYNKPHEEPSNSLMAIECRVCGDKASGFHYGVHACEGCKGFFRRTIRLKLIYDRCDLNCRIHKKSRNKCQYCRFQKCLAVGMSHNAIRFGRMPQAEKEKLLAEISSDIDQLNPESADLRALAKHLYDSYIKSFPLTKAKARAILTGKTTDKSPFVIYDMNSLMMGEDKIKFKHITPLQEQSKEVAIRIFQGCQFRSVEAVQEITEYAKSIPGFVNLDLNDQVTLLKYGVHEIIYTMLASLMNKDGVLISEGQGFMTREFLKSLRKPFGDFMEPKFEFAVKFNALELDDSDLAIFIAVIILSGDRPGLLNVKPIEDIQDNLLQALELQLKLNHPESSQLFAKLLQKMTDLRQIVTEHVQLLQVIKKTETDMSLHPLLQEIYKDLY

[7] = biological target: T5, Peroxisome proliferator-activated receptor gamma (Homo sapiens, UniProt P37231); test: Agonist activity at human PPARgamma expressed in HEK293 cells by luciferase/beta-galactosidase reporter gene assay; assay type: cell-based; outline: as §1
T5 sequence (P37231 whole entry): T4 sequence (whole entry)

Danio rerio [8] = test: In vivo agonist activity at human GFP-tagged PPARalpha in transgenic zebrafish assessed as increase in GFP expression in heart at 0.5 uM measured after 14 hrs by microscopy
Danio rerio [9] = test: In vivo agonist activity at human GFP-tagged PPARalpha in transgenic zebrafish assessed as increase in GFP expression in yolk sac at 0.5 uM measured after 14 hrs by microscopy
[10] = Apparent oral clearance in C57BL/6 mouse at 40 mg/kg, ip […] by LC-MS/MS analysis; assay type: ADME, organism-based; details: in vivo

| SMILES | Emax ([1]; filed as agonist) [%] | half-life [2] [h] | Activity [3] | Activity [4] | Activity [5] | Emax ([6]; filed as agonist) [%] | EC50 [7] [nM] | Emax [1] [%] | Activity (Danio rerio [8]) | Activity (Danio rerio [9]) | CL/F [10] [mL/min/kg] | Emax [6] [%] |
| --- | --- | --- | --- | --- | --- | --- | --- | --- | --- | --- | --- | --- |
| CCCCCC/C=C\CCCCCCCc1cccc(OC(C)(C)C(=O)O)c1 | > 90 | 13.9 | Active | Active | Active | > 90 | 1780 | – | – | – | – | – |
| CCCCCCCCCCCCCCCc1cccc(OC(C)(C)C(=O)O)c1 | – | 6 | Active | Active | Active | – | 900 | 30 | Active | Active | 0.89 | 30 |
| CCCCCCCCCCCCCCCc1cccc(OC(C)=O)c1C(=O)O | > 90 | 0.0333 | Active | Active | – | > 90 | – | – | – | – | – | – |
